Assay results reported in ChEMBL document CHEMBL4425091, “Bafilomycins and Odoriferous Sesquiterpenoids from Streptomyces albolongus Isolated from Elephas maximus Feces” (J Nat Prod, 2016).
pIC50: −log10 of the molar value. Values after ≈ are worked out from the molar mass of the structure shown. Structures can show the parent of a compound that is named as a salt. Active and inactive are the calls of the source.

Columns and labels:
SMMC-7721 = test: Cytotoxicity against human SMMC7721 cells assessed as reduction in cell viability by MTT assay; type: functional, cell-based
Outline: (§1)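 MTT viability assay in human cancer cell lines. IC50 was defined as a 50% reduction of absorbance relative to the control assay. Adriamycin served as the positive control.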

Candida parapsilosis [1] = test: Antifungal activity against Candida parapsilosis ATCC 22019 after 48 hrs by MTT based microbroth dilution assay; type: functional; details: Lodderomyces parapsilosis, ATCC 22019, 48 h
Outline: (§2)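 MIC by broth microdilution in RPMI-1640 with NaHCO3 and MOPS, pH 7.0. DMSO stocks were 2-fold serially diluted to eight levels, then 10-fold in medium (1.1–0.0086 mg/mL). 10 µL was added to 100 µL yeast suspension: C. albicans and C. parapsilosis at 2 × 10^3 cfu/mL for 48 h; C. neoformans at 5 × 10^4 cfu/mL for 72 h; all at 28 °C. MTT added for 4 h, DMSO solubilization, A570.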

Caco-2 = test: Cytotoxicity against human Caco2 cells assessed as reduction in cell viability by MTT assay; type: functional, cell-based; outline: as §1
BGC-823 = test: Cytotoxicity against human BGC823 cells assessed as reduction in cell viability by MTT assay; type: functional, cell-based; outline: as §1
Cryptococcus neoformans [2] = test: Antifungal activity against Cryptococcus neoformans ATCC 208821 after 72 hrs by MTT based microbroth dilution assay; type: functional; details: ATCC 208821, 72 h; outline: as §2
NCI-H460 = test: Cytotoxicity against human NCI-H460 cells assessed as reduction in cell viability by MTT assay; type: functional, cell-based; outline: as §1
Candida albicans [3] = test: Antifungal activity against Candida albicans ATCC MYA-2876 after 48 hrs by MTT based microbroth dilution assay; type: functional; details: ATCC MYA-2876, 48 h; outline: as §2
Candida parapsilosis [4] = test: Antifungal activity against Candida parapsilosis ATCC 22019 at 100 ug/ml after 48 hrs by MTT based microbroth dilution assay; type: functional, organism-based
Candida albicans [5] = test: Antifungal activity against Candida albicans ATCC MYA-2876 at 100 ug/ml after 48 hrs by MTT based microbroth dilution assay; type: functional, organism-based
Bacillus spizizenii [6] = test: Antibacterial activity against Bacillus subtilis ATCC 6633 at 100 ug/ml after 24 hrs by MTT based microbroth dilution assay; type: functional, organism-based
Cryptococcus neoformans [7] = test: Antifungal activity against Cryptococcus neoformans ATCC 208821 at 100 ug/ml after 72 hrs by MTT based microbroth dilution assay; type: functional, organism-based
Staphylococcus aureus [8] = test: Antibacterial activity against Staphylococcus aureus ATCC 25923 at 100 ug/ml after 24 hrs by MTT based microbroth dilution assay; type: functional, organism-based
Escherichia coli = test: Antibacterial activity against Escherichia coli ATCC 25922 at 100 ug/ml after 24 hrs by MTT based microbroth dilution assay; type: functional, organism-based
Bacillus spizizenii [9] = test: Antibacterial activity against Bacillus subtilis ATCC 6633 after 24 hrs by MTT based microbroth dilution assay; type: functional; details: ATCC 6633, 24 h
Outline: (§3)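 Two-fold broth microdilution MIC in LB medium (pH 7.0). Compounds dissolved in DMSO, serially diluted to eight levels (11.0−0.086 mg/mL), then each diluted 10-fold in medium (1.1−0.0086 mg/mL). 10 μL of this added to 100 μL of bacteria at 1 × 10^6 cfu/mL. Incubated 24 h at 28 °C. MTT added for 4 h, wells emptied, DMSO added, absorbance read at 570 nm.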

Staphylococcus aureus [10] = test: Antibacterial activity against Staphylococcus aureus ATCC 25923 after 24 hrs by MTT based microbroth dilution assay; type: functional; details: ATCC 25923, 24 h; outline: as §3

Structure (SMILES) | pIC50 (SMMC-7721) | MIC (Candida parapsilosis [1]) [µg/mL] | pIC50 (Caco-2) | pIC50 (BGC-823) | MIC (Cryptococcus neoformans [2]) [µg/mL] | pIC50 (NCI-H460) | MIC (Candida albicans [3]) [µg/mL] | Activity (SMMC-7721) | Activity (Candida parapsilosis [4]) | Activity (Candida albicans [5]) | Activity (Bacillus spizizenii [6]) | Activity (Caco-2) | Activity (BGC-823) | Activity (Cryptococcus neoformans [7]) | Activity (Staphylococcus aureus [8]) | Activity (NCI-H460) | Activity (Escherichia coli) | MIC (Bacillus spizizenii [9]) [µg/mL] | MIC (Staphylococcus aureus [10]) [µg/mL]
C[C@H]1CC[C@@H](O)[C@@]2(C)C[C@H](O)CC[C@]12O | < 4.00 | 100 (≈ 467 µM) | 4.37 | 4.33 | > 100 | < 4.00 | 100 (≈ 467 µM) | – | – | – | – | – | – | – | – | – | – | – | –
CO/C1=C\C(C)=C\[C@@H](C)[C@@H](O)[C@@H](C)C/C(C)=C/C=C/[C@H](OC)[C@@H]([C@@H](C)[C@@H](O)[C@H](C)[C@@]2(O)CC[C@H](C)[C@@H](C(C)C)O2)OC1=O | 4.99 | 3.13 (≈ 5.16 µM) | 4.33 | 4.93 | 25 (≈ 41.2 µM) | 4.36 | 100 (≈ 165 µM) | – | – | – | – | – | – | – | – | – | – | – | –
C/C1=C\[C@@H](O)C[C@H](C)/C=C/[C@H](C(C)(C)O)CC1 | – | – | – | – | – | – | – | inactive | inactive | inactive | inactive | inactive | inactive | inactive | inactive | inactive | inactive | – | –
CO/C1=C\C(C)=C\[C@@H](C)[C@@H](O)[C@@H](C)C/C(C)=C/C=C/[C@H](OC)[C@@H]([C@@H](C)[C@@H](O)[C@H](C)[C@@]2(OC)CC[C@H](C)[C@@H](C(C)C)O2)OC1=O | 4.87 | – | < 4.00 | 4.33 | – | < 4.00 | – | – | inactive | inactive | inactive | – | – | inactive | inactive | – | inactive | – | –
O=C(O)c1cn(C2CC2)c2cc(N3CCNCC3)c(F)cc2c1=O [CIPROFLOXACIN] | – | – | – | – | – | – | – | – | – | – | – | – | – | – | – | – | – | 0.25 (≈ 0.754 µM) | –
CC1(C)C[C@H]2[C@H]1CC[C@]1(C)CCC[C@@]2(O)C1 | – | – | – | – | – | – | – | inactive | inactive | inactive | inactive | inactive | inactive | inactive | inactive | inactive | inactive | – | –
COc1cccc2c1C(=O)c1c(O)c3c(c(O)c1C2=O)C[C@@](O)(C(=O)CO)C[C@@H]3O[C@H]1C[C@H](N)[C@H](O)[C@H](C)O1 [DOXORUBICIN HYDROCHLORIDE] | 5.65 | – | 6.01 | – | – | 6.01 | – | – | – | – | – | – | – | – | – | – | – | – | –
CO/C1=C\C(C)=C\[C@@H](C)[C@@H](O)[C@@H](C)C/C(C)=C/C=C/[C@H](OC)[C@@H]([C@@H](C)[C@@H](O)[C@H](C)[C@@]2(OC)C[C@@H](OC(=O)/C=C/C(N)=O)[C@H](C)[C@@H](C(C)C)O2)OC1=O | 5.87 | – | 5.55 | 5.45 | – | 5.30 | – | – | inactive | inactive | inactive | – | – | inactive | inactive | – | inactive | – | –
CC1(C)C[C@H]2[C@H]1CC[C@@]1(C)C[C@]2(O)CC[C@@H]1O | – | – | – | – | – | – | – | inactive | inactive | inactive | inactive | inactive | inactive | inactive | inactive | inactive | inactive | – | –
CO/C1=C\C(C)=C\[C@@H](C)[C@@H](O)[C@@H](C)C/C(C)=C/C=C/[C@H](OC)[C@@H]([C@@H](C)[C@@H](O)[C@H](C)[C@@]2(OC)C[C@@H](O)[C@H](C)[C@@H](C(C)C)O2)OC1=O | 5.03 | – | 4.99 | 4.65 | – | 4.57 | – | – | inactive | inactive | inactive | – | – | inactive | inactive | – | inactive | – | –
CO/C1=C/C(C)=C/[C@@H](C)[C@@H](O)[C@@H](C)C/C(C)=C/C=C/[C@H](OC)C([C@@H](C)[C@@H](O)[C@H](C)C(=O)/C=C/[C@H](C)[C@H](O)C(C)C)OC1=O (some centres undefined) | 5.01 | – | 4.84 | 5.02 | – | 4.30 | – | – | inactive | inactive | inactive | – | – | inactive | inactive | – | inactive | – | –
C[C@H]1CC[C@@H](O)[C@@]2(C)CCCC[C@]12O | 4.38 | 3.13 (≈ 15.8 µM) | 4.07 | 4.46 | > 100 | < 4.00 | 12.5 (≈ 63 µM) | – | – | – | – | – | – | – | – | – | – | – | –
CO/C1=C\C(C)=C\[C@@H](C)[C@@H](O)[C@@H](C)C/C(C)=C/C=C/[C@H](OC)[C@@H]([C@@H](C)[C@@H](O)[C@H](C)[C@@]2(O)C[C@@H](OC(=O)/C=C/C(=O)O)[C@H](C)[C@@H](C(C)C)O2)OC1=O | 6.27 | 1.56 (≈ 2.16 µM) | 5.72 | 5.74 | 1.56 (≈ 2.16 µM) | 5.46 | 1.56 (≈ 2.16 µM) | – | – | – | – | – | – | – | – | – | – | 12.5 (≈ 17.3 µM) | 12.5 (≈ 17.3 µM)
CO/C1=C\C(C)=C\[C@@H](C)[C@@H](O)[C@@H](C)C/C(C)=C/C=C/[C@H](OC)[C@@H]([C@@H](C)[C@@H](O)[C@H](C)[C@@]2(O)C[C@@H](O)[C@H](C)[C@@H](C(C)C)O2)OC1=O [BAFILOMYCIN A1] | 5.69 | – | 5.26 | 5.19 | – | 4.91 | – | – | inactive | inactive | inactive | – | – | inactive | inactive | – | inactive | – | –
CO/C1=C\C(C)=C\[C@@H](C)[C@@H](O)[C@@H](C)C/C(C)=C/C=C/[C@H](OC)[C@@H]([C@@H](C)[C@@H](O)[C@H](C)[C@@]2(O)C[C@@H](OC)[C@H](C)[C@@H](C(C)C)O2)OC1=O [BAFILOMYCIN G] | 5.06 | – | < 4.00 | 4.16 | – | < 4.00 | – | – | inactive | inactive | inactive | – | – | inactive | inactive | – | inactive | – | –
C[C@@H]1[C@H](O)[C@@H](C)/C=C/C=C/C=C/C=C/C=C/C=C/C=C/[C@H](O[C@@H]2O[C@H](C)[C@@H](O)[C@H](N)[C@@H]2O)C[C@@H]2O[C@](O)(C[C@@H](O)C[C@@H](O)[C@H](O)CC[C@@H](O)C[C@@H](O)CC(=O)O[C@H]1C)C[C@H](O)[C@H]2C(=O)O [AMPHOTERICIN B] | – | 2 (≈ 2.16 µM) | – | – | 2 (≈ 2.16 µM) | – | 1 (≈ 1.08 µM) | – | – | – | – | – | – | – | – | – | – | – | –
CC1=C[C@@H]2[C@@H](C(C)C)CC[C@H](C)[C@]2(O)CC1 | – | – | – | – | – | – | – | inactive | inactive | inactive | inactive | inactive | inactive | inactive | inactive | inactive | inactive | – | –
CO/C1=C\C(C)=C\[C@@H](C)[C@@H](O)[C@@H](C)C/C(C)=C/C=C/[C@H](OC)[C@@H]([C@@H](C)[C@@H](O)[C@H](C)[C@@]2(O)C[C@@H](OC(=O)/C=C/C(N)=O)[C@H](C)[C@@H](C(C)C)O2)OC1=O | 5.98 | 1.56 (≈ 2.17 µM) | 5.64 | 6.00 | 25 (≈ 34.7 µM) | 5.63 | 100 (≈ 139 µM) | – | – | – | – | – | – | – | – | – | – | – | –
C[C@H]1[C@@H](O)CC[C@@]2(C)CCCC[C@]12O | < 4.00 | – | < 4.00 | 4.31 | – | < 4.00 | – | – | inactive | inactive | inactive | – | – | inactive | inactive | – | inactive | – | –
